Source: ChEMBL document CHEMBL1817572, “New, potent, selective, and short-acting peptidic V1a receptor agonists” (J Med Chem, 2011)
pEC50: −log10 of the molar value. Numbered stars: 1 amine (or outer) side, 2 acyl side, 3 side chain; on linkers, the order of the positions; unused ones are H or OH. Bridge positions count the residues as written; N and C are the ends. Square brackets hold non-standard residues; d marks the D form. Peptide text beside a SMILES is read from it. * marks the point of attachment. Ala(2-furyl) = N[C@@H](Cc1ccco1)C(=O)O; X4 = CONC(=O)CC[C@H](N[*:1])C(=O)[*:2]; Orn(iPr) = CC(C)NCCC[C@H](N)C(=O)O; 2Thi = N[C@@H](Cc1cccs1)C(=O)O; 3Thi = N[C@@H](Cc1ccsc1)C(=O)O; Orn = NCCC[C@H](N)C(=O)O; Dab = NCC[C@H](N)C(=O)O; Ac4c = NC1(C(=O)O)CCC1; Dap = NC[C@H](N)C(=O)O; NHCH2CH2OH = OCCN*; X2 = CC(O)CN*; NHOH = ON*

What was measured:
[1] = biological target: Vasopressin V1a receptor (Homo sapiens, UniProt P37288); test: Agonist activity at recombinant human vasopressin V1a receptor expressed in HEK293 cells by luciferase reporter gene assay; format: functional, cell-based; details: read-out: EC50
Sequence of Vasopressin V1a receptor (P37288 whole entry): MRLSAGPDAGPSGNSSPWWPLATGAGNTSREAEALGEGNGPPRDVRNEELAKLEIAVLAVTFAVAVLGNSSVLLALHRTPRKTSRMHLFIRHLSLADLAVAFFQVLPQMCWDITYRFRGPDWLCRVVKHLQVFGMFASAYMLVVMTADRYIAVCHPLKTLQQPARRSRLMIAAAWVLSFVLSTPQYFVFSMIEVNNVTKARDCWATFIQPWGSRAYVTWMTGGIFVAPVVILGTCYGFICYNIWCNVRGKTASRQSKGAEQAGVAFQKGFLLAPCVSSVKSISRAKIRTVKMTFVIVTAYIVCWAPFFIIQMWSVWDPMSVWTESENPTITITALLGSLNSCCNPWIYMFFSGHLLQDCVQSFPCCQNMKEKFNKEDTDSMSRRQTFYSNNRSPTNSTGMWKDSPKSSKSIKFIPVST

[2] = organism: Homo sapiens; test: Selectivity ratio of EC50 for human oxytocin receptor to EC50 for human vasopressin V1a receptor
[3] = biological target: Vasopressin V1a/V2 (Homo sapiens) (UniProt P30518+P37288); test: Selectivity ratio of EC50 for human vasopressin V2 receptor to EC50 for human vasopressin V1a receptor
Sequence of Vasopressin V1a/V2 (Homo sapiens) (P30518 whole entry, looked up): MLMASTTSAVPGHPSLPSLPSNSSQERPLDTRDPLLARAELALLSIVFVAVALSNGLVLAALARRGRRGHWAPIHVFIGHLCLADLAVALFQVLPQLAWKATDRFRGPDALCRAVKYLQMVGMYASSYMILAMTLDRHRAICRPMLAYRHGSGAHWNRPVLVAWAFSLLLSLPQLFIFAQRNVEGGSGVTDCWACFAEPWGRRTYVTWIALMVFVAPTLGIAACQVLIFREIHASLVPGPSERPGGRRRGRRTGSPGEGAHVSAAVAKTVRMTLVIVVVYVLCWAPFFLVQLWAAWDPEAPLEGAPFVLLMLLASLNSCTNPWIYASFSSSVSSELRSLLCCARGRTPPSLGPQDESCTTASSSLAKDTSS
Sequence of Vasopressin V1a/V2 (Homo sapiens) (P37288 whole entry, looked up): as the sequence (P37288 whole entry) above

[4] = organism: Homo sapiens; test: Selectivity ratio of EC50 for human vasopressin V1b receptor to EC50 for human vasopressin V1a receptor
[5] = biological target: T1, Oxytocin receptor (Homo sapiens, UniProt P30559); test: Agonist activity at human OT receptor expressed in CHO-K1 cells by luciferase reporter gene assay; format: functional, cell-based; details: for pEC50: read-out: EC50; for EC50: read-out: pEC50 (converted)
T1 sequence (P30559 whole entry): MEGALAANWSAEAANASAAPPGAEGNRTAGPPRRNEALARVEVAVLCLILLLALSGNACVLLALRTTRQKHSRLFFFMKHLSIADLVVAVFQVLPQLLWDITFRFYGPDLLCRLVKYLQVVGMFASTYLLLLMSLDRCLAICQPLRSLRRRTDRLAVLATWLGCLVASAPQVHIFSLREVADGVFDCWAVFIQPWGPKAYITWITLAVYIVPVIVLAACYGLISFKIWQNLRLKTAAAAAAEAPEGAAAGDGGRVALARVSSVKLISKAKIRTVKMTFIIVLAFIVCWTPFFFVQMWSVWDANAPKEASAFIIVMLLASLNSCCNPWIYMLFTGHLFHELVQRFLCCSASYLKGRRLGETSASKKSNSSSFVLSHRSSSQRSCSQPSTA

[6] = biological target: Vasopressin V2 receptor (Homo sapiens, UniProt P30518); test: Agonist activity at recombinant human vasopressin V2 receptor expressed in HEK293 cells by luciferase reporter gene assay; format: functional, cell-based; details: for pEC50: read-out: EC50; for EC50: read-out: pEC50 (converted)
Sequence of Vasopressin V2 receptor (P30518 whole entry): as the sequence (P30518 whole entry, looked up) above

[7] = biological target: T2, Vasopressin V1b receptor (Homo sapiens, UniProt P47901); test: Agonist activity at recombinant human vasopressin V1b receptor expressed in Flp-In-293 cells by luciferase reporter gene assay; format: functional, cell-based; details: read-out: EC50
T2 sequence (P47901 whole entry): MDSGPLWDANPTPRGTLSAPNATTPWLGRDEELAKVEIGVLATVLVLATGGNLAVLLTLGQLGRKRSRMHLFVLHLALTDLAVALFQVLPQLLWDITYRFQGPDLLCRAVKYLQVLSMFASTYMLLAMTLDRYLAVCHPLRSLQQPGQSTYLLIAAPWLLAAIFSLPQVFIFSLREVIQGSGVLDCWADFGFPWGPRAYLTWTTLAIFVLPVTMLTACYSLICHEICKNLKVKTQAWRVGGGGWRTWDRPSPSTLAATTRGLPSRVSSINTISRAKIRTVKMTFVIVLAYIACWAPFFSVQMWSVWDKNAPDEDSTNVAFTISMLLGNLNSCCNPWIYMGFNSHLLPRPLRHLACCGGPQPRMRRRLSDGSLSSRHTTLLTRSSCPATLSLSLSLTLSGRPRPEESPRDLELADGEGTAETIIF
How it was run: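 Reporter gene assays in HEK293 cells transiently cotransfected with V1a (human or rat) or human V2 receptor vector plus NFAT-luciferase (V1a) or CRE-luciferase (V2) reporter; V1b in Flp-In-293 stably expressing receptor, OT in CHO-K1 stably expressing receptor, both transiently transfected with NFAT-luciferase. Two days post-transfection, peptides added for 5 h at 37 °C, lysis with luciferin, luminescence read.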

pEC50 [1] | Ratio EC50 [2] | Ratio EC50 [3] | Ratio EC50 [4] | pEC50 ([5]; cho-k1) | EC50 [5] [nM] | pEC50 ([6]; hek293) | EC50 [6] [nM] | pEC50 [7] | pEC50 [6] | pEC50 [5] | SMILES
8.24 | > 1700 | > 1700 | 5.2 | < 5.00 | > 10000 | < 5.00 | > 10000 | 7.52 | – | – | CCNC(=O)C[C@@H]1NC(=O)[C@H]([C@@H](C)CC)NC(=O)[C@H](Cc2ccccc2)NC(=O)[C@@H](N)CSSC[C@@H](C(=O)N2CCC[C@H]2C(=O)N[C@@H](CCCN)C(=O)NCC(N)=O)NC(=O)[C@H](CC(N)=O)NC1=O (H-CFID(NHEt)NCP[Orn]G-NH2; disulfide 1-6)
8.14 | > 1300 | > 1300 | 47 | < 5.00 | > 10000 | < 5.00 | > 10000 | 6.46 | – | – | CC[C@H](C)[C@@H]1NC(=O)[C@H](Cc2ccsc2)NC(=O)[C@@H](N)CSSC[C@@H](C(=O)N2CCC[C@H]2C(=O)N[C@@H](CCCN)C(=O)NCC(N)=O)NC(=O)[C@H](CC(N)=O)NC(=O)[C@H](CC(N)=O)NC1=O (H-C[3Thi]INNCP[Orn]G-NH2; disulfide 1-6)
7.52 | > 330 | 24 | 7 | < 5.00 | > 10000 | – | – | 6.68 | 6.14 | – | CC[C@H](C)[C@@H]1NC(=O)[C@H](Cc2ccccc2)NC(=O)[C@@H](N)CSSC[C@@H](C(=O)N2CCC[C@H]2C(=O)N[C@@H](CN)C(=O)NCC(N)=O)NC(=O)[C@H](CC(N)=O)NC(=O)[C@H](CCC(N)=O)NC1=O (H-CFIQNCP[Dap]G-NH2; disulfide 1-6)
8.28 | > 1900 | > 1900 | 5.3 | < 5.00 | > 10000 | < 5.00 | > 10000 | 7.55 | – | – | CC[C@H](C)[C@@H]1NC(=O)[C@H](Cc2ccccc2)NC(=O)[C@@H](N)CSSC[C@@H](C(=O)N2CCC[C@H]2C(=O)N[C@@H](CCCN)C(=O)NCC(N)=O)NC(=O)[C@H](CC(N)=O)NC(=O)[C@H](CC(=O)NCC(C)O)NC1=O (stereo partly drawn) (H-CFID(X2)NCP[Orn]G-NH2; disulfide 1-6)
8.39 | > 2400 | 630 | 13 | < 5.00 | > 10000 | – | – | 7.25 | 5.59 | – | CC[C@H](C)[C@@H]1NC(=O)[C@H](Cc2ccccc2)NC(=O)[C@@H](N)CSSC[C@@H](C(=O)N2CCC[C@H]2C(=O)N[C@@H](CCCN)C(=O)NCC(N)=O)NC(=O)[C@H](CC(N)=O)NC(=O)[C@H](CC(=O)NO)NC1=O (H-CFID(NHOH)NCP[Orn]G-NH2; disulfide 1-6)
8.96 | > 9000 | 1500 | 25 | < 5.00 | > 10000 | – | – | 7.55 | 5.77 | – | CC[C@H](C)[C@@H]1NC(=O)[C@H](Cc2ccccc2)NC(=O)[C@@H](N)CSSC[C@@H](C(=O)N2CCC[C@H]2C(=O)N[C@@H](CCCN)C(=O)NCC(N)=O)NC(=O)[C@H](CC(N)=O)NC(=O)[C@H](CCC(=O)NOC)NC1=O (H-CFI[X4]NCP[Orn]G-NH2; disulfide 1-6)
8.10 | > 1200 | > 1200 | 3.2 | < 5.00 | > 10000 | < 5.00 | > 10000 | 7.59 | – | – | CC[C@H](C)[C@@H]1NC(=O)[C@H](Cc2ccccc2)NC(=O)[C@@H](N)CSSC[C@@H](C(=O)N2CCC[C@H]2C(=O)N[C@@H](CCCN)C(=O)NCC(N)=O)NC(=O)[C@H](CC(N)=O)NC(=O)[C@H](CC(=O)NCCO)NC1=O (H-CFID(NHCH2CH2OH)NCP[Orn]G-NH2; disulfide 1-6)
8.00 | > 1000 | > 1000 | 53 | < 5.00 | > 10000 | < 5.00 | > 10000 | 6.28 | – | – | CC[C@H](C)[C@@H]1NC(=O)[C@H](Cc2ccco2)NC(=O)[C@@H](N)CSSC[C@@H](C(=O)N2CCC[C@H]2C(=O)N[C@@H](CCCN)C(=O)NCC(N)=O)NC(=O)[C@H](CC(N)=O)NC(=O)[C@H](CC(N)=O)NC1=O (H-C[Ala(2-furyl)]INNCP[Orn]G-NH2; disulfide 1-6)
8.44 | > 2700 | > 2700 | 10 | < 5.00 | > 10000 | < 5.00 | > 10000 | 7.41 | – | – | CC[C@H](C)[C@@H]1NC(=O)[C@H](Cc2ccccc2)NC(=O)[C@@H](N)CSSC[C@@H](C(=O)N2CCC[C@H]2C(=O)N[C@@H](CCCN)C(=O)NCC(N)=O)NC(=O)[C@H](CC(N)=O)NC(=O)[C@H](CC(=O)NC)NC1=O (H-CFID(NHMe)NCP[Orn]G-NH2; disulfide 1-6)

Continued, compound first:

SMILES | pEC50 [1] | Ratio EC50 [2] | Ratio EC50 [3] | Ratio EC50 [4] | pEC50 ([5]; cho-k1) | EC50 [5] [nM] | pEC50 ([6]; hek293) | EC50 [6] [nM] | pEC50 [7] | pEC50 [6] | pEC50 [5]
NCCC[C@H](NC(=O)[C@@H]1CCCN1C(=O)[C@@H]1CSSC[C@H](N)C(=O)N[C@@H](Cc2ccccc2)C(=O)N[C@@H](Cc2ccccc2)C(=O)N[C@@H](CCC(N)=O)C(=O)N[C@@H](CC(N)=O)C(=O)N1)C(=O)NCC(N)=O (H-CFFQNCP[Orn]G-NH2; disulfide 1-6) | 9.85 | > 71000 | 65 | 100 | < 5.00 | > 10000 | – | – | 7.82 | 8.04 | –
CC[C@H](C)[C@@H]1NC(=O)C2(CCC2)NC(=O)[C@@H](N)CSSC[C@@H](C(=O)N2CCC[C@H]2C(=O)N[C@@H](CCN)C(=O)NCC(N)=O)NC(=O)[C@H](CC(N)=O)NC(=O)[C@H](CC(N)=O)NC1=O (H-C[Ac4c]INNCP[Dab]G-NH2; disulfide 1-6) | 7.92 | > 830 | > 830 | 10 | < 5.00 | > 10000 | < 5.00 | > 10000 | 6.92 | – | –
CC[C@H](C)[C@@H]1NC(=O)[C@H](Cc2ccsc2)NC(=O)[C@@H](N)CSSC[C@@H](C(=O)N2CCC[C@H]2C(=O)N[C@@H](CCN)C(=O)NCC(N)=O)NC(=O)[C@H](CC(N)=O)NC(=O)[C@H](CC(N)=O)NC1=O (H-C[3Thi]INNCP[Dab]G-NH2; disulfide 1-6) | 8.13 | > 1300 | > 1300 | 51 | < 5.00 | > 10000 | < 5.00 | > 10000 | 6.42 | – | –
CC[C@H](C)[C@@H]1NC(=O)[C@H](Cc2ccco2)NC(=O)[C@@H](N)CSSC[C@@H](C(=O)N2CCC[C@H]2C(=O)N[C@@H](CCN)C(=O)NCC(N)=O)NC(=O)[C@H](CC(N)=O)NC(=O)[C@H](CCC(N)=O)NC1=O (H-C[Ala(2-furyl)]IQNCP[Dab]G-NH2; disulfide 1-6) | 8.66 | 47 | 150 | 95 | – | – | – | – | 6.68 | 6.48 | 6.98
CC[C@H](C)[C@@H]1NC(=O)[C@H](Cc2cccs2)NC(=O)[C@@H](N)CSSC[C@@H](C(=O)N2CCC[C@H]2C(=O)N[C@@H](CCCN)C(=O)NCC(N)=O)NC(=O)[C@H](CC(N)=O)NC(=O)[C@H](CC(N)=O)NC1=O (H-C[2Thi]INNCP[Orn]G-NH2; disulfide 1-6) | 7.82 | > 660 | > 660 | 14 | < 5.00 | > 10000 | < 5.00 | > 10000 | 6.66 | – | –
CC[C@H](C)[C@@H]1NC(=O)[C@H](Cc2cccs2)NC(=O)[C@@H](N)CSSC[C@@H](C(=O)N2CCC[C@H]2C(=O)N[C@@H](CCCNC(C)C)C(=O)NCC(N)=O)NC(=O)[C@H](CC(N)=O)NC(=O)[C@H](CC(N)=O)NC1=O (H-C[2Thi]INNCP[Orn(iPr)]G-NH2; disulfide 1-6) | 7.85 | 61 | > 710 | 18 | – | – | < 5.00 | > 10000 | 6.59 | – | 6.07
